Reference: ChEMBL document CHEMBL1144782, “Isoindolo[2,1-a]quinoxaline derivatives, novel potent antitumor agents with dual inhibition of tubulin polymerization and topoisomerase I” (2008)
The source made the active and inactive calls. No cut-off for these calls is given here.

Assays:
NCI-H226 = assay: Antitumor activity against human NCI-H226 cells; format: functional; conditions: for TGI: read-out: pTGI (converted)
Method in brief: (§1)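 Run by the NCI in its in vitro disease-oriented screen of about 60 human tumour cell lines. For each line it reports pGI50 (50% net growth inhibition), pTGI (total growth inhibition) and pLC50 (50% net cell death), each as –log molar concentration. Where an effect was not reached within the tested range, the highest tested concentration was used.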

[1] = Antitumor activity against human NCI-H322 cells; format: functional; conditions: for TGI: read-out: pTGI (converted); method in brief: as §1
NCI-H460 = assay: Antitumor activity against human NCI-H460 cells; format: functional; conditions: for CC50: read-out: Log LC50 (the source's name) (converted); for TGI: read-out: pTGI (converted); method in brief: as §1
COLO 205 = assay: Antitumor activity against human COLO205 cells; format: functional; conditions: for TGI: read-out: pTGI (converted); method in brief: as §1
HCT-15 = assay: Antitumor activity against human HCT15 cells; format: functional; conditions: for CC50: read-out: Log LC50 (the source's name) (converted); for TGI: read-out: pTGI (converted); method in brief: as §1
HT-29 = assay: Antitumor activity against human HT29 cells; format: functional; conditions: for TGI: read-out: pTGI (converted); method in brief: as §1
SW-620 = assay: Antitumor activity against human SW620 cells; format: functional; conditions: for CC50: read-out: Log LC50 (the source's name) (converted); for TGI: read-out: pTGI (converted)
Method in brief: (§2)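 NCI 60-cell-line screen. Parameters were GI50 (50% net growth inhibition), TGI and LC50, each reported as –log molar concentration. Where an effect was not reached within the tested range, the highest tested concentration was used in the calculation.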

Jurkat [2] = assay: Cell cycle arrest in human Jurkat cells assessed as accumulation at S phase at 62.5 nM after 24 hrs by flow cytometry; format: functional
Method in brief: (§3)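 Exponentially growing Jurkat cells (5 × 105) were exposed to compound for 24 h. Cells were then fixed in ice-cold 70% ethanol, lysed with RNase A-containing buffer and stained with propidium iodide. DNA-content histograms from flow cytometry gave G1, S and G2/M fractions.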

Jurkat [3] = assay: Cell cycle arrest in human Jurkat cells assessed as accumulation at G2/M phase at 125 nM after 24 hrs by flow cytometry; format: functional; method in brief: as §3
SNB-75 = assay: Antitumor activity against human SNB75 cells; format: functional; conditions: Homo sapiens, SNB-75; for TGI: read-out: pTGI (converted); method in brief: as §1
Malme-3M = assay: Antitumor activity against human MALME3M cells; format: functional; conditions: for CC50: read-out: Log LC50 (the source's name) (converted); for TGI: read-out: pTGI (converted); method in brief: as §1
SK-MEL-2 = assay: Antitumor activity against human SKMEL2 cells; format: functional; conditions: for TGI: read-out: pTGI (converted); method in brief: as §1
OVCAR-3 = assay: Antitumor activity against human OVCAR-3 cells; format: functional; conditions: for TGI: read-out: pTGI (converted); method in brief: as §1
786-0 = assay: Antitumor activity against human 786-0 cells; format: functional; conditions: for CC50: read-out: Log LC50 (the source's name) (converted); for TGI: read-out: pTGI (converted); method in brief: as §1
Jurkat [4] = assay: Cell cycle arrest in human Jurkat cells assessed as accumulation at S phase at 125 nM after 24 hrs by flow cytometry; format: functional; method in brief: as §3
Jurkat [5] = assay: Cell cycle arrest in human Jurkat cells assessed as accumulation at G1 phase at 250 nM after 24 hrs by flow cytometry; format: functional; method in brief: as §3
Jurkat [6] = assay: Cell cycle arrest in human Jurkat cells assessed as accumulation at G1 phase at 500 nM after 24 hrs by flow cytometry; format: functional; method in brief: as §3
Tubulin (Sus scrofa) [7] = biological target: T1, Tubulin (Sus scrofa) (UniProt P02554+P02550); assay: Inhibition of pig brain tubulin polymerization at 5 uM
Jurkat [8] = assay: Induction of apoptosis in human Jurkat cells after 24 hrs by flow cytometry; format: functional, cell-based
Method in brief: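 Jurkat cells after 24 h exposure were stained with Annexin V-FITC plus propidium iodide. Flow cytometry used 488 nm excitation, with emission filters at 525 and 585 nm.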

Jurkat [9] = assay: Effect on mitochondrial dysfunction in human Jurkat cells assessed as induction of ROS production after 24 hrs by flow cytometry; format: functional, cell-based
Method in brief: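 Jurkat cells after 24 h exposure were resuspended in HBSS with hydroethidine (2.5 µM, ROS) or NAO (100 nM, cardiolipin oxidation) for 30 min at 37 °C. Flow cytometry used 488 nm excitation, with emission at 585 nm (HE) or 530 nm (NAO). Mean ± SEM of three experiments.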

Jurkat [10] = assay: Induction of apoptosis in human Jurkat cells assessed as activation of caspase 3 after 24 hrs by flow cytometry; format: functional, cell-based
Method in brief: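 Jurkat cells were exposed (500 nM) for 24 h, then harvested and incubated in HBSS with cell-permeable FITC-DEVD-fmk (caspase-3) or FITC-[…]-fmk (caspase-9) for 1 h at 37 °C. After washing, cells were read by flow cytometry on FL-1. Results are fold increase over control.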

BT-549 = assay: Antitumor activity against human BT549 cells; format: functional; conditions: for TGI: read-out: pTGI (converted); method in brief: as §1
MCF7 [11] = assay: Cell viability against human MCF7 cells at 10 uM; format: functional
CCRF-CEM [12] = assay: Antitumor activity against human CCRF-CEM cells; format: functional; conditions: for TGI: read-out: pTGI (converted); method in brief: as §1
EKVX = assay: Antitumor activity against human EKVX cells; format: functional; conditions: for TGI: read-out: pTGI (converted); method in brief: as §1
SN12C = assay: Antitumor activity against human SN12C cells; format: functional; conditions: for TGI: read-out: pTGI (converted); method in brief: as §1
TK-10 = assay: Antitumor activity against human TK10 cells; format: functional; conditions: for CC50: read-out: Log LC50 (the source's name) (converted); for TGI: read-out: pTGI (converted); method in brief: as §2
PC-3 = assay: Antitumor activity against human PC3 cells; format: functional; conditions: for TGI: read-out: pTGI (converted); method in brief: as §1
DU-145 = assay: Antitumor activity against human DU145 cells; format: functional; conditions: for CC50: read-out: Log LC50 (the source's name) (converted); method in brief: as §1
NCI/ADR-RES = assay: Antitumor activity against human NCI/ADR-RES cells; format: functional; conditions: for TGI: read-out: pTGI (converted); method in brief: as §1
MCF7 [13] = assay: Growth inhibition of human MCF7 cells after 72 hrs by MTT assay; format: functional; conditions: MCF7, 72 h
Method in brief: (§4)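 Growth inhibition by MTT after 72 h incubation. Resistant sublines: LoVoDoxo and MCF-7 MDR were kept in 0.1 µg/mL doxorubicin; CEMVbl-100 was selected against vinblastine. GI50 given as mean ± SEM of three independent experiments. Resistance index is resistant-line GI50 over parental GI50.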

MCF7 [14] = assay: Growth inhibition of human multidrug-resistant MCF7 cells after 72 hrs by MTT assay; format: functional; conditions: MCF7, 72 h; method in brief: as §4
MCF7 [15] = assay: Resistance index, Ratio of GI50 for human multidrug-resistant MCF7 cells to GI50 for human MCF7 cells; format: functional; method in brief: as §4
CCRF-CEM [16] = assay: Growth inhibition of human CEM cells after 72 hrs by MTT assay; format: functional; method in brief: as §4
Jurkat [17] = assay: Cell cycle arrest in human Jurkat cells assessed as accumulation at S phase at 32 nM after 24 hrs by flow cytometry; format: functional; method in brief: as §3
Tubulin (Sus scrofa) [18] = biological target: T1, Tubulin (Sus scrofa); assay: Inhibition of pig brain tubulin polymerization

T1 sequence (P02550 whole entry, looked up): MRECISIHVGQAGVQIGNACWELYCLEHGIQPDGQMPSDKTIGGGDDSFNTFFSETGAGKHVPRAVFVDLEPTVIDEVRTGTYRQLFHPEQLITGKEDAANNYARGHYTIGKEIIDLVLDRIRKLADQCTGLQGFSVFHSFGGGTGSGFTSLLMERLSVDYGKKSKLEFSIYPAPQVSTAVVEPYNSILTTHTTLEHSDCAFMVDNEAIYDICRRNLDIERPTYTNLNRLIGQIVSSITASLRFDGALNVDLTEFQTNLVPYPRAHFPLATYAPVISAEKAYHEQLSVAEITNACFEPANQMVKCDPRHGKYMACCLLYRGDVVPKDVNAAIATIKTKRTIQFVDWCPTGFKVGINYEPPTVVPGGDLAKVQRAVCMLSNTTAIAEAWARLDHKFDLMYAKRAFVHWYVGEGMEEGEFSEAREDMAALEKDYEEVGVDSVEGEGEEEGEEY
T1 sequence (P02554 whole entry, looked up): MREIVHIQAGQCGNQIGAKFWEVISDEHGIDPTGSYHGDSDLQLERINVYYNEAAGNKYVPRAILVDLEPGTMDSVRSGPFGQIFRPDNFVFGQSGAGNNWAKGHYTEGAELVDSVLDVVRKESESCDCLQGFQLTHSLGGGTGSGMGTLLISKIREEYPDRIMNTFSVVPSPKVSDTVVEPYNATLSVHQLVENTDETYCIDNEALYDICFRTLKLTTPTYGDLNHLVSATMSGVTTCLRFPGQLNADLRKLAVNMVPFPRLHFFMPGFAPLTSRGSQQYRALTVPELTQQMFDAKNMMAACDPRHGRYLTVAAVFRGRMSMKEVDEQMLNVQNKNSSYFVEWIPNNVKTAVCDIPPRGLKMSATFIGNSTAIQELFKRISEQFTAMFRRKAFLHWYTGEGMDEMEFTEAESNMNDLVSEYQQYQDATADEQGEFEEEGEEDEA

## COc1ccc2c(c1)[nH]c(=O)c1c3ccccc3cn21
NCI-H226
  GI50: 0.0457 µM
  LC50 (50% net cell kill): > 100 µM
  TGI: 0.525 µM
[1]
  GI50: 0.0832 µM
  LC50 (50% net cell death): 7.76 µM
  TGI: 2.57 µM
NCI-H460
  GI50: 0.0347 µM
  CC50: 5.13 µM
  TGI: 1.12 µM
COLO 205
  GI50: 0.0407 µM
  LC50: 5.75 µM
  TGI: 1.15 µM
HCT-15
  GI50: 0.0263 µM
  CC50: 4.57 µM
  TGI: 1.15 µM
HT-29
  GI50: 0.0339 µM
  LC50: > 100 µM
  TGI: 1.48 µM
SW-620
  GI50: 0.0263 µM
  CC50: 4.17 µM
  TGI: 1.41 µM
Jurkat [2]
  Activity: 53.5%
Jurkat [3]
  Activity: 59.2%
SNB-75
  GI50: 0.0275 µM
  LC50: > 100 µM
  TGI: 0.0832 µM
Malme-3M
  GI50: 0.01 µM
  CC50: 8.51 µM
  TGI: 3.39 µM
SK-MEL-2
  GI50: 0.158 µM
  LC50: 7.76 µM
  TGI: 2.51 µM
OVCAR-3
  GI50: 0.0224 µM
  LC50 (50% net cell death): 2.88 µM
  TGI: 0.0646 µM
786-0
  GI50: 0.0417 µM
  CC50: 4.57 µM
  TGI: 1.86 µM
Jurkat [4]
  Activity: 38.6%
Jurkat [5]
  Activity: 0.6%
Jurkat [6]
  Activity: 0.1%
Tubulin (Sus scrofa) [7]
  Activity: Active
Jurkat [8]
  Activity: Dose-dependent effect
Jurkat [9]
  Activity: Active
Jurkat [10]
  Activity: Active
BT-549
  GI50: 0.055 µM
  LC50 (50% net cell kill): 6.31 µM
  TGI: 2.04 µM
MCF7 [11]
  Activity: 0%
CCRF-CEM [12]
  GI50: 0.0302 µM
  LC50: > 100 µM
  TGI: 1.45 µM
EKVX
  GI50: 0.0912 µM
  LC50 (50% net cell kill): > 100 µM
  TGI: 29.5 µM
SN12C
  GI50: 0.0575 µM
  LC50: > 100 µM
  TGI: 2.09 µM
TK-10
  GI50: 0.513 µM
  CC50: 6.61 µM
  TGI: 2.45 µM
PC-3
  GI50: 0.0372 µM
  LC50 (50% net cell death): > 100 µM
  TGI: 2.57 µM
DU-145; Homo sapiens, DU-145
  CC50: 4.27 µM
NCI/ADR-RES
  GI50: 0.0214 µM
  LC50: 10 µM
  TGI: 0.0575 µM
MCF7 [13]
  GI50: 0.17 µM
MCF7 [14]
  GI50: 0.15 µM
MCF7 [15]
  RatioGI50: 0.9
CCRF-CEM [16]
  GI50: 0.02 µM
Jurkat [17]
  Activity: 44.1%

## O=c1[nH]c2cc(Cl)c(Cl)cc2n2cc3ccccc3c12
NCI-H226
  GI50: 18.6 µM
  LC50 (50% net cell kill): 69.2 µM
  TGI: 35.5 µM
[1]
  GI50: 13.5 µM
  LC50 (50% net cell death): 55 µM
  TGI: 26.9 µM
NCI-H460
  GI50: 18.6 µM
  CC50: 57.5 µM
  TGI: 33.1 µM
COLO 205
  GI50: 29.5 µM
  LC50: > 100 µM
  TGI: 39.8 µM
HCT-15
  GI50: 16.6 µM
  CC50: 55 µM
  TGI: 30.2 µM
HT-29
  GI50: 28.8 µM
  LC50: > 100 µM
  TGI: > 100 µM
SW-620
  GI50: 15.8 µM
  CC50: 53.7 µM
  TGI: 29.5 µM
SNB-75
  GI50: 21.4 µM
  LC50: > 100 µM
  TGI: 53.7 µM
Malme-3M
  GI50: 17 µM
  CC50: 63.1 µM
  TGI: 32.4 µM
SK-MEL-2
  GI50: 25.1 µM
  LC50: > 100 µM
  TGI: 53.7 µM
OVCAR-3
  GI50: 18.6 µM
  LC50 (50% net cell death): 57.5 µM
  TGI: 32.4 µM
786-0
  GI50: 25.1 µM
  CC50: 63.1 µM
  TGI: 39.8 µM
Tubulin (Sus scrofa) [18]
  Activity: > 10 µM
BT-549
  GI50: 26.3 µM
  LC50 (50% net cell kill): > 100 µM
  TGI: 57.5 µM
MCF7 [11]
  Activity: 10%
CCRF-CEM [12]
  GI50: 21.9 µM
  LC50: > 100 µM
  TGI: 49 µM
EKVX
  GI50: 21.9 µM
  LC50 (50% net cell kill): 87.1 µM
  TGI: 43.7 µM
SN12C
  GI50: 15.8 µM
  LC50: 55 µM
  TGI: 29.5 µM
TK-10
  GI50: 16.6 µM
  CC50: 55 µM
  TGI: 30.2 µM
PC-3
  GI50: 17.4 µM
  LC50 (50% net cell death): 56.2 µM
  TGI: 30.9 µM
DU-145
  GI50: 31.6 µM
DU-145; Homo sapiens, DU-145
  GI50: 17.8 µM
  CC50: 56.2 µM
NCI/ADR-RES
  GI50: 17.8 µM
  LC50: 56.2 µM
  TGI: 31.6 µM
MCF7 [13]
  GI50: 3.3 µM
MCF7 [14]
  GI50: 7.6 µM
MCF7 [15]
  RatioGI50: 2.3
CCRF-CEM [16]
  GI50: 2.2 µM
